According to ChEMBL document CHEMBL4706495, “A novel class of small molecule inhibitors with radioprotective properties” (Eur J Med Chem, 2020):

Key:
MOLT-4 [1] = experiment: Cytotoxicity against human MOLT-4 cells assessed as cell viability at 100 uM measured after 48 hrs by WST-1 assay relative to control; type: functional; details: read-out: Activity
Summary of the method: (§1)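 Ten-line human panel (9 cancer, 1 non-cancerous). Cells were seeded at a pre-established optimal density (500–30 × 10³ per well) and settled overnight. Compounds came from 10 mM DMSO stocks and were tested at two concentrations. WST-1 readout followed the manufacturer's protocol at the end of cultivation. Viability is expressed as % of untreated control cells, mean of three independent experiments.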

MCF7 [2] = experiment: Cytotoxicity against human MCF7 cells assessed as cell viability at 10 uM measured after 48 hrs by WST-1 assay relative to control; type: functional; details: read-out: Activity; summary of the method: as §1
A2780 [3] = experiment: Cytotoxicity against human A2780 cells assessed as cell viability at 100 uM measured after 48 hrs by WST-1 assay relative to control; type: functional; details: read-out: Activity; summary of the method: as §1
Jurkat [4] = experiment: Cytotoxicity against human Jurkat cells assessed as cell viability at 100 uM measured after 48 hrs by WST-1 assay relative to control; type: functional; details: read-out: Activity; summary of the method: as §1
[5] = Toxicity in C57Bl/6 mouse assessed as adverse effects at 100 mg/kg, ip measured after 30 days; type: organism-based; details: in vivo, 720 h, time 30 day
Summary of the method: (§2)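 Safety in C57Bl/6 mice (27 ± 3 g) given a single 100 mg/kg i.p. injection without irradiation. Deaths, adverse effects and body weight followed over 30 days against an untreated control group. Weight reported as change from day 0.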

Mus musculus [6] = experiment: Radioprotective activity in C57Bl/6 mouse assessed as median survival time at 100 mg/kg, ip administered 5 min prior to gamma-irradation at 8.5 Gy and measured after 30 days (reference value: 12 days); type: functional
SAOS-2 [7] = experiment: Cytotoxicity against human SAOS-2 cells assessed as cell viability at 100 uM measured after 48 hrs by WST-1 assay relative to control; type: functional; details: read-out: Activity; summary of the method: as §1
MCF7 [8] = experiment: Cytotoxicity against human MCF7 cells assessed as cell viability at 100 uM measured after 48 hrs by WST-1 assay relative to control; type: functional; details: read-out: Activity; summary of the method: as §1
[9] = Toxicity in C57Bl/6 mouse assessed as change in body weight at 100 mg/kg, ip measured after 30 days (reference value: 103 +/- 12 %); type: organism-based; details: in vivo, 720 h, time 30 day
[10] = Cytotoxicity against human MRC5 cells assessed as cell viability at 100 uM measured after 48 hrs by WST-1 assay relative to control; type: cell-based; details: read-out: Activity; summary of the method: as §1
PANC-1 [11] = experiment: Cytotoxicity against human PANC-1 cells assessed as cell viability at 10 uM measured after 48 hrs by WST-1 assay relative to control; type: functional; details: read-out: Activity; summary of the method: as §1
A549 [12] = experiment: Cytotoxicity against human A549 cells assessed as reduction in cell viability incubated for 24 hrs by MTT assay; type: functional, cell-based; details: A549, 24 h
Summary of the method: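 A-549 cells in DMEM with 10% FBS and 1% penicillin-streptomycin were attached overnight. Compounds were prepared in PBS and serially diluted in DMEM, then incubated 24 h. Viability was read by colorimetric MTT reduction against an untreated control on each plate (100%). IC50 came from four-parameter nonlinear regression of the log concentration-response curve, mean ± SEM. MTC is the highest concentration not differing from control (t-test).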

Mus musculus [13] = experiment: Radioprotective activity in C57Bl/6 mouse assessed as body weight gain at 100 mg/kg, ip administered 5 min prior to gamma-irradation at 8.5 Gy measured after 30 days relative to control; type: functional
HT-29 [14] = experiment: Cytotoxicity against human HT-29 cells assessed as cell viability at 100 uM measured after 48 hrs by WST-1 assay relative to control; type: functional; details: read-out: Activity; summary of the method: as §1
HeLa [15] = experiment: Cytotoxicity against human HeLa cells assessed as cell viability at 100 uM measured after 48 hrs by WST-1 assay relative to control; type: functional; details: read-out: Activity; summary of the method: as §1
[16] = Toxicity in C57Bl/6 mouse assessed as average body weight at 100 mg/kg, ip and measured immediately (reference value: 26.3 +/- 2.4 g); type: organism-based; details: in vivo
Mus musculus [17] = experiment: Radioprotective activity in C57Bl/6 mouse assessed as average body weight at 100 mg/kg, ip administered 5 min prior to gamma-irradation at 8.5 Gy and measured immediately (reference value: 25.4 +/- 2.6 g); type: functional
A549 [18] = experiment: Cytotoxicity against human A549 cells assessed as maximum tolerated concentration incubated for 24 hrs by MTT assay; type: functional
Summary of the method: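 A-549 cells in DMEM with 10% FBS and 1% penicillin-streptomycin, left to attach overnight. Compounds made up in PBS, serially diluted in DMEM, incubated 24 h, then viability read by MTT reduction against untreated controls on each plate. MTC taken as the highest concentration showing no significant difference from non-treated control (t-test).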

A549 [19] = experiment: Cytotoxicity against human A549 cells assessed as cell viability at 100 uM measured after 48 hrs by WST-1 assay relative to control; type: functional; details: read-out: Activity; summary of the method: as §1
[20] = Cytotoxicity against human MRC5 cells assessed as cell viability at 10 uM measured after 48 hrs by WST-1 assay relative to control; type: cell-based; details: read-out: Activity; summary of the method: as §1
A2780 [21] = experiment: Cytotoxicity against human A2780 cells assessed as cell viability at 10 uM measured after 48 hrs by WST-1 assay relative to control; type: functional; details: read-out: Activity; summary of the method: as §1
[22] = Toxicity in C57Bl/6 mouse assessed as average body weight at 100 mg/kg, ip measured after 30 days (reference value: 27 +/ 3.2 g); type: organism-based; details: in vivo, 720 h, time 30 day
[23] = Toxicity in C57Bl/6 mouse assessed as mouth death at 100 mg/kg, ip measured after 30 days; type: organism-based; details: in vivo, 720 h, time 30 day; summary of the method: as §2
HT-29 [24] = experiment: Cytotoxicity against human HT-29 cells assessed as cell viability at 10 uM measured after 48 hrs by WST-1 assay relative to control; type: functional; details: read-out: Activity; summary of the method: as §1
Mus musculus [25] = experiment: Radioprotective activity in C57Bl/6 mouse assessed as average body weight at 100 mg/kg, ip administered 5 min prior to gamma-irradation at 8.5 Gy and measured after 30 days; type: functional
Jurkat [26] = experiment: Cytotoxicity against human Jurkat cells assessed as cell viability at 10 uM measured after 48 hrs by WST-1 assay relative to control; type: functional; details: read-out: Activity; summary of the method: as §1
MOLT-4 [27] = experiment: Cytotoxicity against human MOLT-4 cells assessed as cell viability at 10 uM measured after 48 hrs by WST-1 assay relative to control; type: functional; details: read-out: Activity; summary of the method: as §1
PANC-1 [28] = experiment: Cytotoxicity against human PANC-1 cells assessed as cell viability at 100 uM measured after 48 hrs by WST-1 assay relative to control; type: functional; details: read-out: Activity; summary of the method: as §1
[29] = Immuno-toxicity in C57Bl/6 mouse assessed as decrease in absolute number of lymphocytes at 100 mg/kg, ip measured after 12 days post-treatment by flow cytometry; type: organism-based; details: in vivo, 288 h, time 12 day
A549 [30] = experiment: Cytotoxicity against human A549 cells assessed as cell viability at 10 uM measured after 48 hrs by WST-1 assay relative to control; type: functional; details: read-out: Activity; summary of the method: as §1
MOLT-4 [31] = experiment: Radioprotective activity against gamma irradiation-induced apoptosis in human MOLT-4 cells assessed as viable cells at 100 uM pretreated with compound for 1 hr followed by gamma irradiation and measured after 24 hrs by annexinV/propidium iodide staining based flow cytometry (reference value: 40 %); type: functional; details: MOLT-4, light or radiation study, time 25 hrs, read-out: Activity
HeLa [32] = experiment: Cytotoxicity against human HeLa cells assessed as cell viability at 10 uM measured after 48 hrs by WST-1 assay relative to control; type: functional; details: read-out: Activity; summary of the method: as §1
SAOS-2 [33] = experiment: Cytotoxicity against human SAOS-2 cells assessed as cell viability at 10 uM measured after 48 hrs by WST-1 assay relative to control; type: functional; details: read-out: Activity; summary of the method: as §1

C=CCc1ccc(OCC(O)CN2CCN(CCO)CC2)c(OC)c1 (stereo not drawn)
viability at 100 µM (MOLT-4 [1]): 65% | viability at 10 µM (MCF7 [2]): 99% | viability at 100 µM (A2780 [3]): 85% | viability at 100 µM (Jurkat [4]): 83% | Activity [5]: Non-Toxic | MST (Mus musculus [6]): 12 days | viability at 100 µM (SAOS-2 [7]): 75% | viability at 100 µM (MCF7 [8]): 89% | Activity [9]: 105% | viability at 48 h, 100 µM [10]: 103% | viability at 10 µM (PANC-1 [11]): 101% | IC50 (A549 [12]): 1.12 mM | Activity (Mus musculus [13]): 103% | viability at 100 µM (HT-29 [14]): 102% | viability at 100 µM (HeLa [15]): 99% | Activity [16]: 25.7 g | Activity (Mus musculus [17]): 25.1 g | MTD (A549 [18]): 0.2 mM | viability at 100 µM (A549 [19]): 105% | viability at 48 h, 10 µM [20]: 94% | viability at 10 µM (A2780 [21]): 97% | Activity [22]: 27 g | Activity [23]: Non-Toxic | viability at 10 µM (HT-29 [24]): 109% | Activity (Mus musculus [25]): 27.3 g | viability at 10 µM (Jurkat [26]): 110% | viability at 10 µM (MOLT-4 [27]): 104% | viability at 100 µM (PANC-1 [28]): 116% | Activity [29]: Toxic | viability at 10 µM (A549 [30]): 91% | viability at 100 µM (MOLT-4 [31]): 52% | viability at 10 µM (HeLa [32]): 100% | viability at 10 µM (SAOS-2 [33]): 112%
